The target of assay [1] is T1, Metabotropic glutamate receptor 5 (Rattus norvegicus, UniProt P31424). Description: Allosteric modulation of mGluR5 in E17 rat neuronal cultures assessed as inhibition of (S)-3,5-dihydroxyphenylglycine-induced calcium level. It counts as functional. The method in brief: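 Primary neocortical cultures from E17 rat embryos, grown at least 5 days, then loaded with the Ca2+ dye fluo-4/AM. Baseline and agonist-evoked fluorescence signals were recorded on a plate reader fluorometer.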
T1 sequence (P31424 whole entry): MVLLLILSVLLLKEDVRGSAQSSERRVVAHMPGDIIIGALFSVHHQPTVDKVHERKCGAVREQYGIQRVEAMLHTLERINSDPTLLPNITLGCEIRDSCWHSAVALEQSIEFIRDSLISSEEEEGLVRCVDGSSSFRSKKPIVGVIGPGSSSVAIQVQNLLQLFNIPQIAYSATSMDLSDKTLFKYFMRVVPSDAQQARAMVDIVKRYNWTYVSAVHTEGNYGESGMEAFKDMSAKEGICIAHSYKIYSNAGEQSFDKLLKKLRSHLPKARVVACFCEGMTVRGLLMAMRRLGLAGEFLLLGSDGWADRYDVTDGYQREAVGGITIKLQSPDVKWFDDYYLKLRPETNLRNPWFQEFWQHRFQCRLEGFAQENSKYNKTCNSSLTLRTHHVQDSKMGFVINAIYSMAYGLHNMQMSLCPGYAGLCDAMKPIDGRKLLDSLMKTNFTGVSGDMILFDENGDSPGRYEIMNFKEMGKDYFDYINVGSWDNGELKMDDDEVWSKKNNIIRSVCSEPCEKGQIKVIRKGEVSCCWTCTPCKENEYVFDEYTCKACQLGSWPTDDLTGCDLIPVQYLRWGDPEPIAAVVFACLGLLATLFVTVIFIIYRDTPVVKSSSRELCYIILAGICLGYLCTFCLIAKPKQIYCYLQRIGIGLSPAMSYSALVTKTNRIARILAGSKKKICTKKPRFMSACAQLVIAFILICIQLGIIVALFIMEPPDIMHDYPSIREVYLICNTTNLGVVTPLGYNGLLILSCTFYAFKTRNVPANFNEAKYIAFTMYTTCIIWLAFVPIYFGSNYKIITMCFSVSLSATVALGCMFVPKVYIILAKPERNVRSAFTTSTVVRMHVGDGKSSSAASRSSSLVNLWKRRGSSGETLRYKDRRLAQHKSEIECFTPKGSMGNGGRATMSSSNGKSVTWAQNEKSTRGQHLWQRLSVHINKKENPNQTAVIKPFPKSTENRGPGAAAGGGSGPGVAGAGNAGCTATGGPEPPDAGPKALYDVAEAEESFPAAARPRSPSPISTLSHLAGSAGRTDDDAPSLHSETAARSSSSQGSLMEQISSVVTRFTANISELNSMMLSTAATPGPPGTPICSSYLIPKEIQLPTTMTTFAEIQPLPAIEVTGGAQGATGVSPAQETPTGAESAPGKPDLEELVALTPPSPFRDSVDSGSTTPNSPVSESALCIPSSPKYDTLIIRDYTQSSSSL

Assay [2] addresses T1, Metabotropic glutamate receptor 5. The assay can be described thus: Displacement of [3H]-M-MPEP from mGluR5 in rat cerebrocortical membranes. It counts as cell membranes, Membrane. Put shortly:
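Displacement run in duplicate or triplicate, with curves of at least six concentrations. IC50 was converted to Ki by Cheng-Prusoff, using Kd from a Scatchard plot.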
On the technique in general: In a radioligand displacement assay an active substance lowers the binding of a labelled ligand.

Assay [3] deals with Metabotropic glutamate receptor 5 (Homo sapiens, UniProt P41594). The assay can be described thus: Binding affinity to human mGluR5. The method in brief: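 Run in duplicate or triplicate, with concentration-displacement curves of at least six concentrations giving IC50. Ki derived by Cheng-Prusoff, using the radioligand Kd determined from a Scatchard plot.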
Chain of Metabotropic glutamate receptor 5 (Homo sapiens, UniProt P41594) (P41594 whole entry): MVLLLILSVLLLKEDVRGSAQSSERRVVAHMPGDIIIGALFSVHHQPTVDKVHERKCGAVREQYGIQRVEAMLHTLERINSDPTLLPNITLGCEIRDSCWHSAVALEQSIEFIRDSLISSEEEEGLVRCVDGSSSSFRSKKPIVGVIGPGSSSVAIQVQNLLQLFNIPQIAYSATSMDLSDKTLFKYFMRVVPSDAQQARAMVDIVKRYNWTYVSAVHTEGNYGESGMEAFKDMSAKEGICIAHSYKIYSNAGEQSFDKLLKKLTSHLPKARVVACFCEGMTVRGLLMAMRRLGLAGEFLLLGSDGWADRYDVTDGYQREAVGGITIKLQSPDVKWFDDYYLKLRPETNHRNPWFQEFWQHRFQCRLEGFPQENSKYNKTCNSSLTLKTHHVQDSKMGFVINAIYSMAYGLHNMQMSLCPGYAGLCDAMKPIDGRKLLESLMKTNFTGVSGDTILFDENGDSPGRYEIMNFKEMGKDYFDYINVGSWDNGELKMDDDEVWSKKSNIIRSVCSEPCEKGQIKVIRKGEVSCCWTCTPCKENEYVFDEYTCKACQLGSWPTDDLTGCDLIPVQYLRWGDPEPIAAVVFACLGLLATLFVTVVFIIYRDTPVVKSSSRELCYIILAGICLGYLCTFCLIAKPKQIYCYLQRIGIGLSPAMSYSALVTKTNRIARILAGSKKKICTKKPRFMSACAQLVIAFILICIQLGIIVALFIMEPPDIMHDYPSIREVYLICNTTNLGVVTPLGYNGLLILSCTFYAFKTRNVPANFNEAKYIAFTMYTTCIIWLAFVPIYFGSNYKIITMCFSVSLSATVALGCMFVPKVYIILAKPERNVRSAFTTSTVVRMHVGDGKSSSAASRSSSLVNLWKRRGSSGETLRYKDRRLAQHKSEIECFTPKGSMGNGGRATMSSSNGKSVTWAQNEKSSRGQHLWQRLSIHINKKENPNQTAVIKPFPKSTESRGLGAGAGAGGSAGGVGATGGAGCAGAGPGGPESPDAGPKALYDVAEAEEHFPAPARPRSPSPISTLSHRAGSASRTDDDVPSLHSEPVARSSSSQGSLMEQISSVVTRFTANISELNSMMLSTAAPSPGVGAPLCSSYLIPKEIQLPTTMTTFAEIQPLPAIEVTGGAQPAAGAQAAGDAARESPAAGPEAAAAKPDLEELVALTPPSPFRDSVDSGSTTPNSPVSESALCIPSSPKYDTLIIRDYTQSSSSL

The term IC50 denotes the concentration needed to halve the response being measured. For orientation: Ki means a dissociation constant, usually derived from enzyme kinetics or from competition with a known ligand. Consider `Cc1cccc(-c2noc(C3CCCCN3C(=O)C3CCC3)n2)c1` (racemic), for which the 50% inhibitory concentration (IC50) in assay [1] is 490 nM. In assay [2], the Ki is 126 nM.
For `Cc1ccc(C(=O)N2CCCC2c2nc(-c3cccc(Cl)c3)no2)s1` (racemic), in that order: 6610 nM and 123 nM.
In the case of `Cc1ccc(C(=O)N2CCCC2c2nnn(-c3cccc(Cl)c3)n2)s1` (racemic), in assay [1], the IC50 is 251 nM. The molecule also had a Ki in assay [2] of 89.1 nM.
Take `O=C(c1ccco1)N1CCCCC1c1nnn(-c2cccc(Cl)c2)n1` (racemic): the affinity in assay [2] corresponds to a Ki of 126 nM.
Consider `O=C(C1CCC1)N1CCCCC1c1nnn(-c2cccc(Cl)c2)n1` (racemic), for which the IC50 in assay [1] is 339 nM. Further, the Ki in assay [2] was 77.6 nM.
`Cc1cccc(-n2nnc(C3CCCCN3C(=O)C3CCCC3)n2)c1` (racemic): the affinity in assay [2] corresponds to a Ki of 102 nM.
As for `COCC(=O)N1CCCC1c1nc(-c2cccc(C)c2)no1` (racemic), the concentration for half-maximal inhibition (IC50) in assay [1] is 30200 nM. Affinity in assay [2] was put at a Ki of 186 nM.
Taken in the same sequence, the figures for `O=C(c1cccs1)N1CCCC1c1nc(-c2cccc(Cl)c2)no1` (racemic) were 30200 nM and 195 nM.
For `Cc1ccc(C(=O)N2CSCC2c2nc(-c3cccc(Cl)c3)no2)s1` (racemic), the IC50 in assay [1] is 759 nM. Moreover, in assay [2], affinity was put at a Ki of 83.2 nM.
Taken in the same sequence, the figures for `Cc1cccc(-c2noc(C3CCCN3C(=O)c3ccc(C)s3)n2)c1` (racemic) were 1000 nM and 145 nM.
In assay [2], `N#Cc1cccc(-n2nnc(C3CCCCN3C(=O)C3CCC3)n2)c1` (racemic) gave a Ki of 229 nM.
On the same count and under the same terms, under `CC(C)C(=O)N1CCCCC1c1nnn(-c2cccc(Cl)c2)n1` (racemic) stands 138 nM.
In the case of `CN1CC(=O)N=C1NC(=O)Nc1cccc(Cl)c1` [FENOBAM ANHYDROUS], the affinity in assay [3], expressed as Ki, was 6.76 nM.
With `N#Cc1cccc(-c2noc(C3CCCCN3C(=O)c3cccs3)n2)c1` (racemic), the IC50 in assay [1] was 1740 nM. The same molecule had a Ki in assay [2] of 200 nM.
In turn, `O=C(c1ccc(Br)o1)N1CCCCC1c1nnn(-c2cccc(F)c2)n1` (racemic) had an inhibition constant (Ki) in assay [2] of 457 nM.
Same read-out and setting: in the case of `O=C(c1cccs1)N1CCCC(c2nnn(-c3cccc(Cl)c3)n2)C1` (racemic) it was 316 nM.
`O=C(C1CCC1)N1CCCC[C@@H]1c1nnn(-c2cccc(Cl)c2)n1` had an inhibition constant (Ki) in assay [2] of 57.5 nM.
On to `O=C(c1ccco1)N1CSCC1c1nc(-c2cccc(Cl)c2)no1` (racemic), for which the 50% inhibitory concentration (IC50) in assay [1] is 1050 nM. In addition, the affinity in assay [2] corresponds to a Ki of 195 nM.
The molecule `O=C(C1CCC1)N1CCCC[C@H]1c1nnn(-c2cccc(Cl)c2)n1` showed a Ki in assay [2] of 741 nM.
On the same count and under the same terms, in the case of `Cc1ccc(C(=O)N2CCCC2c2nnn(-c3cccc(Cl)c3)n2)o1` (racemic) it was 105 nM.
Turning to `COc1cccc(-c2noc(C3CCCCN3C(=O)C3CCC3)n2)c1` (racemic), the concentration for half-maximal inhibition (IC50) in assay [1] was 501 nM. The molecule also had an inhibition constant (Ki) in assay [2] of 182 nM.
Taken in the same sequence, the figures for `O=C(C1CCCC1)N1CCCCC1c1nnn(-c2cccc(Cl)c2)n1` (racemic) were 295 nM and 87.1 nM.
For `Cc1cccc(-n2nnc(C3CCCCN3C(=O)C3CCC3)n2)c1` (racemic), the IC50 in assay [1] was 224 nM. Also, the affinity in assay [2], expressed as Ki, was 72.4 nM.

(Values after ChEMBL document CHEMBL1158608, “Hit-to-lead optimization of disubstituted oxadiazoles and tetrazoles as mGluR5 NAMs” (Bioorg Med Chem Lett, 2010).)
